Reference: ChEMBL document CHEMBL1143136 (J Med Chem, 2008)
Where a SMILES comes first, the peptide text is derived from it. The star is where a group is joined. Trt = c1ccc(C(c2ccccc2)(c2ccccc2)*)cc1

Tests used:
[1] = test system: HeLa; experiment: Cell cycle arrest in human HeLa cells assessed as accumulation at G2/M phase at 1 uM after 24 hrs; format: functional
Method in brief: (§1)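 HeLa cells grown in DMEM with 10% FBS at 37 °C, 5% CO2, in 60 mm dishes, exposed to drug for 24 h. Drugs were diluted in medium from 50 mM DMSO stocks. Cells were fixed in 90% methanol at −20 °C and stained with propidium iodide. Flow cytometry gave the percentage of cells with 4N DNA content (G2/M).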

[2] = test system: HeLa; experiment: Induction of mitotic arrest in human HeLa cells assessed as monoastral spindle formation after 24 hrs; format: functional, cell-based
[3] = test system: HeLa; experiment: Cell cycle arrest in human HeLa cells assessed as accumulation at G2/M phase at 5 uM after 24 hrs; format: functional; method in brief: as §1
[4] = test system: HeLa; experiment: Induction of mitotic arrest in human HeLa cells after 24 hrs; format: functional, cell-based
Method in brief: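 A concentration series was given to HeLa cells for 24 h (DMEM, 10% FBS, 37 °C, 5% CO2). Cells were fixed in methanol at −20 °C, then stained with MPM-2 antibody/FITC secondary and propidium iodide. Two-dimensional flow cytometry followed.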

[5] = test system: HeLa; experiment: Induction of mitotic arrest in human HeLa cells at 1 uM assessed as MPM2 antibody positive cells after 24 hrs; format: functional
Method in brief: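 HeLa cells (DMEM, 10% FBS, 37 °C, 5% CO2) were drug-treated for 24 h, then fixed in 90% methanol at −20 °C. They were labelled with MPM-2 mitotic phospho-epitope antibody plus FITC anti-mouse IgG, and with propidium iodide. Two-dimensional flow cytometry gave the percentage of 4N-arrested cells that were MPM2-positive.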

[6] = cells; conditions: Homo sapiens, NCI60

Row | SMILES | Activity [1] [%] | EC50 [2] [nM] | further results
1 | COC(=O)[C@@H](N)CSC(c1ccccc1)(c1ccccc1)c1ccccc1 | 20.2 | 1080 | Activity [3]: 72.4%
2 | CCCCC(SC[C@H](N)C(=O)O)(c1ccccc1)c1ccccc1 | 19.1 | 1400 | Activity [3]: 71.1%
3 | CC(C)C(SC[C@H](N)C(=O)O)(c1ccccc1)c1ccccc1 | 22.6 | 1080 | Activity [3]: 59.1%
4 | N[C@@H](CSC(c1ccccc1)(c1ccc(CO)cc1)c1ccc(CO)cc1)C(=O)O | – | > 5000 | –
5 | N[C@@H](CSC(c1ccccc1)(c1ccccc1)c1ccc2c(c1)OCO2)C(=O)O | 24.3 | 1370 | Activity [3]: 68%
6 | N[C@@H](CSC(c1ccccc1)(c1ccccc1)c1ccc2ccccc2c1)C(=O)O | 68.1 | 330 | EC50 [4]: 600 nM; Activity [5]: 79.9%
7 | N[C@@H](CSC1(c2ccccc2)c2ccccc2-c2ccccc21)C(=O)O | – | > 5000 | –
8 | NCCCSC(c1ccccc1)(c1ccccc1)c1ccccc1 | – | > 5000 | –
9 | N[C@@H](CSC1(c2ccc(F)cc2)c2ccccc2-c2ccccc21)C(=O)O | – | > 5000 | –
10 | N[C@@H](CSC(c1ccccc1)(c1ccccc1)C1CCCCC1)C(=O)O | 19.9 | 1850 | Activity [3]: 55.2%
11 | N[C@@H](CSC(c1ccccc1)(c1ccccc1)c1ccc(O)cc1)C(=O)O | – | > 5000 | –
12 | NCCCCSC(c1ccccc1)(c1ccccc1)c1ccccc1 | – | > 5000 | –
13 | N[C@@H](CSC(c1ccccc1)(c1ccccc1)c1ccccc1)C(=O)NCC(=O)O | – | > 5000 | –
14 | N[C@@H](CSC1(c2ccc(Cl)cc2)c2ccccc2-c2ccccc21)C(=O)O | – | > 5000 | –
15 | CC(=O)N[C@@H](CSC1(c2ccccc2)c2ccccc2-c2ccccc21)C(=O)O | – | > 5000 | –
16 | COc1ccc(C(SC[C@H](N)C(=O)O)(c2ccccc2)c2ccc(OC)cc2)cc1 | – | > 5000 | –
17 | N[C@@H](CSC(c1ccccc1)(c1ccc(-c2ccccc2)cc1)c1ccc(-c2ccccc2)cc1)C(=O)O | – | > 5000 | –
18 | N[C@@H](CSC(c1ccccc1)(c1ccccc1)c1cccc2ccccc12)C(=O)O | – | > 5000 | –
19 | COc1ccc(C(SC[C@H](N)C(=O)O)(c2ccccc2)c2ccccc2)cc1 | 69 | 200 | EC50 [4]: 300 nM; Activity [5]: 81.6%
20 | CCC(SC[C@H](N)C(=O)O)(c1ccccc1)c1ccccc1 | – | > 5000 | –
21 | CC(SC[C@H](N)C(=O)O)(c1ccccc1)c1ccccc1 | – | > 5000 | –

Row | SMILES | Activity [1] [%] | EC50 [2] [nM] | further results
22 | NCCSC(c1ccccc1)(c1ccccc1)c1ccccc1 | 21.1 | 1080 | Activity [3]: 65.8%
23 | CC(C)(SC(c1ccccc1)(c1ccccc1)c1ccccc1)C(N)C(=O)O (centres undefined) | – | > 5000 | –
24 | N[C@@H](CSC(c1ccccc1)(c1ccccc1)c1ccc(Cl)cc1)C(=O)O | 48.5 | 510 | EC50 [4]: 660 nM; Activity [3]: 74.7%
25 | Cc1ccc(C(SC[C@H](N)C(=O)O)(c2ccccc2)c2ccc(C)cc2)cc1 | 50.8 | 530 | EC50 [4]: 1000 nM; Activity [3]: 70.9%
26 | O=C(O)C(CSC(c1ccccc1)(c1ccccc1)c1ccccc1)/N=C/c1cccs1 (centres undefined) | – | > 5000 | –
27 | CC(NC(=O)[C@@H](N)CSC(c1ccccc1)(c1ccccc1)c1ccccc1)C(=O)O (some centres undefined) | – | > 5000 | –
28 | Cc1ccc(C(SC[C@H](N)C(=O)O)(c2ccc(C)cc2)c2ccc(C)cc2)cc1 | – | 3100 | Activity [3]: 34.1%
29 | Cc1ccc(C2(SC[C@H](N)C(=O)O)c3ccccc3-c3ccccc32)cc1 | – | > 5000 | –
30 | N[C@@H](CSC(c1ccccc1)(c1ccccc1)c1ccc(CO)cc1)C(=O)O | – | > 5000 | –
31 | N[C@@H](CSC(c1ccccc1)(c1ccccc1)c1ccc(Br)cc1)C(=O)O | 68.7 | 310 | EC50 [4]: 450 nM; Activity [5]: 77.4%
32 | N[C@@H](CSC(c1ccccc1)(c1ccccc1)c1ccc(F)cc1)C(=O)O | 24 | 1550 | Activity [3]: 68.8%
33 | N[C@@H](COC(c1ccccc1)(c1ccccc1)c1ccccc1)C(=O)O | – | > 5000 | –
34 | N[C@@H](CSC1(c2cccc3ccccc23)c2ccccc2-c2ccccc21)C(=O)O | – | > 5000 | –
35 | Cc1ccc(C(SC[C@H](N)C(=O)O)(c2ccccc2)c2ccccc2)cc1 | 71 | 210 | EC50 [4]: 330 nM; Activity [5]: 84.1%
36 | N[C@@H](CSC(c1ccccc1)c1ccccc1)C(=O)O | – | > 5000 | –
37 | N[C@@H](CSC(c1ccccc1)(c1ccccc1)c1ccccc1)C(=O)OC(c1ccccc1)c1ccccc1 | – | > 5000 | –
38 | N[C@@H](CSC(c1ccccc1)(c1ccccc1)c1ccccc1)C(=O)N[C@@H](CSC(c1ccccc1)(c1ccccc1)c1ccccc1)C(=O)O (H-Cys(Trt)-Cys(Trt)-OH) | – | > 5000 | –
39 | COC(=O)[C@H](CC(C)C)NC(=O)[C@@H](N)CSC(c1ccccc1)(c1ccccc1)c1ccccc1 (H-Cys(Trt)-Leu-OMe) | – | 5000 | –
40 | COC(=O)[C@@H](NC(=O)[C@@H](N)CSC(c1ccccc1)(c1ccccc1)c1ccccc1)C(C)C (H-Cys(Trt)-Val-OMe) | – | 3500 | Activity [3]: 21.8%
41 | N[C@@H](CSC(c1ccccc1)(c1ccccc1)c1ccccc1)C(=O)O [S-TRITYL-L-CYSTEINE] | 23.1 | 700 | GI50 [6]: 1310 nM; EC50 [4]: 1700 nM; Activity [3]: 75.8%
